Experimental findings from ChEMBL document CHEMBL3351655, “Scaffold decoration at positions 5 and 8 of 1,2,4-triazolo[1,5-c]pyrimidines to explore the antagonist profiling on adenosine receptors: a preliminary structure-activity relationship study” (J Med Chem, 2014) are described below.

Experiment [1] has as its system CHO. Kind of experiment: Selectivity ratio of Ki for human adenosine A1 receptor expressed in CHO cells to Ki for human adenosine A2A receptor expressed in CHO cells. In kind it is cell-based.
The target in the next experiment is T1, Adenosine receptor A3 (Homo sapiens, UniProt P0DMS8).
T1 sequence (P0DMS8 whole entry): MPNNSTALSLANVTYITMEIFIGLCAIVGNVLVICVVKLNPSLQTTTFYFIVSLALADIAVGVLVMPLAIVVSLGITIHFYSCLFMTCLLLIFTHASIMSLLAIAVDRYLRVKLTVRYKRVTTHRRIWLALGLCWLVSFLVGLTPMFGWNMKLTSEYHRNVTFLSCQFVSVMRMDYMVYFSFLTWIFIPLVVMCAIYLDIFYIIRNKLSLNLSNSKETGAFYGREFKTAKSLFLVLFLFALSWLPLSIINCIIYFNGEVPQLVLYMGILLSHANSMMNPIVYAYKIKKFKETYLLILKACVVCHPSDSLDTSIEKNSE
Kind of experiment: Displacement of [3H]NECA from human adenosine A3 receptor expressed in CHO cells. In kind it is cell-based. The method, boiled down:
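Radioligand [³H]NECA was used on membranes from stably transfected CHO cells, prepared by a 1000g clearing spin then pelleting at 100 000g. Pellets were resuspended in binding buffer, frozen in liquid nitrogen and stored. Nonspecific binding was defined with 100 μM R-PIA.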
In general terms: Loss of bound radioactivity is the signal in a displacement assay; it reports binding, not function.

Experiment [2] concerns the target Adenosine receptors; A1 & A3 (Homo sapiens) (UniProt P30542+P0DMS8). The experiment in a line: Selectivity ratio of Ki for human adenosine A1 receptor expressed in CHO cells to Ki for human adenosine A3 receptor expressed in CHO cells. In kind it is cell-based.
The target in a further experiment is T2, Adenosine receptor A1 (Homo sapiens, UniProt P30542).
T2 sequence (P30542 whole entry): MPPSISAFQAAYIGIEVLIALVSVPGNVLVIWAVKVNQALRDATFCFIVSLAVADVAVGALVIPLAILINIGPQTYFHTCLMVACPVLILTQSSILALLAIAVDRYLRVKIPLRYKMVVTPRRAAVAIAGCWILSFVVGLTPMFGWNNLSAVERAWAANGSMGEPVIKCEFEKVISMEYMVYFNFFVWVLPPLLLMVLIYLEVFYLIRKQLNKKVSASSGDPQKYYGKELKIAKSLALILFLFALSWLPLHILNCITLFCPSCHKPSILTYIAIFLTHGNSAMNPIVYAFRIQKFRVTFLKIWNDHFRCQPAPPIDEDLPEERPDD
Kind of experiment: Displacement of [3H]CCPA from human adenosine A1 receptor expressed in CHO cells. In kind it is cell-based. The method in brief:
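Stably transfected CHO cells were homogenised and spun at 1000g to remove nuclei and fragments. Membranes were then pelleted at 100 000g, resuspended in binding buffer, frozen in liquid nitrogen and stored. Radioligand was [³H]CCPA, with nonspecific binding defined by 1 mM theophylline.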

Experiment [3] relates to CHO. Kind of experiment: Selectivity ratio of Ki for human adenosine A2A receptor expressed in CHO cells to Ki for human adenosine A3 receptor expressed in CHO cells. It counts as cell-based.
Another experiment deals with Adenosine receptor A2a (Homo sapiens, UniProt P29274). The experiment in a line: Displacement of [3H]NECA from human adenosine A2A receptor expressed in CHO cells. In kind it is cell-based.
Adenosine receptor A2a, sequence (P29274 whole entry): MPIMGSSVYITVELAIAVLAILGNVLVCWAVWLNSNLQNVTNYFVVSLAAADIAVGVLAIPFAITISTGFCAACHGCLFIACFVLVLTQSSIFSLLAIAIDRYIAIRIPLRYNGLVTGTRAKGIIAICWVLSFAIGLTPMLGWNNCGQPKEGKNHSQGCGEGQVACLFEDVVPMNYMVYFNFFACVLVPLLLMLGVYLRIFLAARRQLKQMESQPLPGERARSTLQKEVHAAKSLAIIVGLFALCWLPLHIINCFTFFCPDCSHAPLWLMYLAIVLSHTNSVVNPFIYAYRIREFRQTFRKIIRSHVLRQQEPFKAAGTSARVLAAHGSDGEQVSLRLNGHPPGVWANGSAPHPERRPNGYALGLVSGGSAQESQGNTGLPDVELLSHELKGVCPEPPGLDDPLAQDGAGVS
Another experiment deals with T3, Adenosine receptor A2b (Homo sapiens, UniProt P29275).
T3 sequence (P29275 whole entry): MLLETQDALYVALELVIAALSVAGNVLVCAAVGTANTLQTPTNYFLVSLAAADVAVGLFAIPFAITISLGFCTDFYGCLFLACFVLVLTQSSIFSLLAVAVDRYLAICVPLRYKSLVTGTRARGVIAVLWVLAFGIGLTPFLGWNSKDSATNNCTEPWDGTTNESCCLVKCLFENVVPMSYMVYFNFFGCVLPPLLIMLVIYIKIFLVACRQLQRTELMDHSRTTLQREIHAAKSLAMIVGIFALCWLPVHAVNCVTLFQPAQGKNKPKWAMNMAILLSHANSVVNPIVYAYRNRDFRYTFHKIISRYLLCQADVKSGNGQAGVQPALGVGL
Kind of experiment: Antagonist activity at human adenosine A2B receptor expressed in CHO cells assessed as inhibition of NECA-stimulated adenylyl cyclase activity. It counts as functional, cell-based. The method in brief: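 Membranes from stably transfected CHO cells, made with a single high-speed centrifugation of the homogenate. Incubated 20 min with about 150 000 cpm [α-³²P]ATP, in a mixture without EGTA and NaCl. IC50 for concentration-dependent inhibition of NECA-stimulated adenylyl cyclase was fitted with the Hill equation and converted to Ki by Cheng–Prusoff.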

The Ki is a dissociation constant, usually derived from enzyme kinetics or from competition with a known ligand.

In the case of `CCOC(=O)c1cnc(NCc2ccc(F)cc2)n2nc(-c3ccco3)nc12`, the Ratio Ki was determined as 23.7 with CHO [1], 20.1 in experiment [2] and 0.85 with CHO [3]. Moreover, the Ki worked out at 46.3 nM at Adenosine receptor A3, 932 nM on Adenosine receptor A1, 39.3 nM at Adenosine receptor A2a and 1970 nM on Adenosine receptor A2b.

Regarding `CCOC(=O)c1cnc(NC(c2ccccc2)c2ccccc2)n2nc(-c3ccco3)nc12`, the values for the Ratio Ki (in the experiment with CHO [1]; in experiment [2]; in the experiment on CHO [3]) were 2.45, 2.81 and 1.14, respectively. Also, the Ki on Adenosine receptor A3 is 336 nM; at Adenosine receptor A1, 943 nM; on Adenosine receptor A2a, 385 nM; on Adenosine receptor A2b it was over 30000 nM.

For `O=C(O)c1cnc(NCC2CCCCC2)n2nc(-c3ccco3)nc12`, the results for the Ratio Ki (with CHO [1]; in experiment [2]; in the experiment with CHO [3]) were 0.08, 0.17 and 2.14, respectively. Further, the Ki at Adenosine receptor A3 is 15800 nM; at Adenosine receptor A1 it was 2740 nM; at Adenosine receptor A2a it was 33900 nM; at Adenosine receptor A2b, over 10000 nM.

As for `CNC(=O)c1cnc(NC(=O)NC2CCCCC2)n2nc(-c3ccco3)nc12`, the Ratio Ki was 5.91 in the experiment with CHO [1], 0.48 in experiment [2] and 0.08 with CHO [3]. Moreover, the inhibition constant (Ki) on Adenosine receptor A3 is 18700 nM; at Adenosine receptor A1, 8990 nM; on Adenosine receptor A2a, 1520 nM; on Adenosine receptor A2b, over 30000 nM.
